Measurements from different studies.
Compare with care: the assays were run in different laboratories. pKi: −log10 of the molar value.
Target: Delta-type opioid receptor (OPRD1, Homo sapiens, UniProt P41143)

| Structure (SMILES) | effect on | technique | setting | pKi |
| --- | --- | --- | --- | --- |
| Cc1cc(O)cc(C)c1C[C@H](N)C(=O)N1Cc2ccccc2C[C@@H]1C(=O)NCC(=O)NCc1ccccc1 | ligand displacement | radioligand | cell membranes | 8.49 |
| CCCCCCCCC[C@@H]1CC(=O)NCC(=O)N[C@H](Cc2ccc(O)cc2)C(=O)NCC(=O)N[C@@H](Cc2ccccc2)C(=O)O1 | ligand displacement | radioligand |  | 4.68 |
| Cc1cc(F)ccc1/N=N/C(=O)NCC1(N(C)C)CCCCC1 | cell-free assay |  |  | 4.92 |
| C[C@@H](NC(=O)[C@@H](N)Cc1ccc(O)cc1)C(=O)NCC(=O)N[C@H](CC(=O)NNC(=O)C[C@H](Cc1ccccc1)NC(=O)CNC(=O)[C@@H](C)NC(=O)[C@@H](N)Cc1ccc(O)cc1)Cc1ccccc1 | ligand displacement | radioligand |  | 9.14 |
| CN(C)C1(CNC(=O)/N=N/c2ccc(F)cc2)CCCCC1 | cell-free assay |  |  | 4.92 |
| Cc1cc(O)cc(C)c1C[C@H](N)C(=O)N[C@H](C)C(=O)NCC(=O)N[C@@H](Cc1ccc(Cl)cc1)C(=O)N(C)CCC[C@@]1(c2ccc(F)cc2)OCc2cc(C#N)ccc21 | cell-free assay |  |  | 8.40 |
| Cc1ccc(CNC(=O)CNC(=O)[C@@H]2Cc3ccccc3CN2C(=O)[C@@H](N)Cc2c(C)cc(O)cc2C)cc1 | ligand displacement | radioligand | cell membranes | 9.51 |
| CCCCC/C=C\C/C=C\C/C=C\C/C=C\CCCC(=O)O | ligand displacement | radioligand | cell membranes | 5.32 |
| COc1ccsc1CNCC[C@@]1(c2ccccn2)CCOC2(CCCC2)C1 | cell-free assay |  |  | 5.85 |
| CCCC[C@@H](NC(=O)[C@@H](N)Cc1c(C)cc(O)cc1C)C(=O)NCC(=O)N[C@@H](Cc1ccc(F)cc1)C(=O)N(C)CCC[C@@]1(c2ccc(F)cc2)OCc2cc(C#N)ccc21 | cell-free assay |  |  | 9.10 |
| Cc1cc(O)cc(C)c1C[C@H](N)C(=O)N1Cc2ccccc2C[C@H]1C(=O)NCC(=O)NCc1ccc(Cl)cc1 | ligand displacement | radioligand | cell membranes | 9.59 |
| CCCO[C@@]12Cc3cc(-c4ccccc4)cnc3[C@@H]3Oc4c(O)ccc5c4[C@@]31CCN(CC1CC1)[C@@H]2C5 | ligand displacement | radioligand | cell membranes | 8.13 |
| C[C@@H](NC(=O)[C@@H](N)Cc1ccc(O)cc1)C(=O)NCC(=O)N[C@@H](Cc1ccccc1)C(=O)N(C)CCC[C@@]1(c2ccc(F)cc2)OCc2cc(C#N)ccc21 | cell-free assay |  |  | 7.24 |
